Columns and labels:
CTSB = CTSB (Mus musculus, UniProt P10605); assay: Cathepsin activity in lysates of treated 4T1 cells, substrate Z-Arg-Arg-AMC; assay type: cell-based, murine; conditions: 1 μM, 4 h, then 1 h, relative to vehicle control
Method in brief: (§1)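 4T1 cells were given vehicle, 1 μM test compound, or 1 μM E64d (permeable positive control) for 4 h. Medium was then replaced, and cells received green light (520–525 nm) for 10 min or were kept dark, then incubated 1 h. Substrate 100 μM final; AMC fluorescence (ex 360/em 430 nm) read every 30 s for 5 min at 37 °C; % activity vs vehicle.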

cysteine cathepsins = assay: Cathepsin activity in lysates of treated 4T1 cells, substrate Z-Phe-Arg-AMC; assay type: cell-based, murine; conditions: 1 μM, 4 h, then 1 h, relative to vehicle control
Method in brief: as §1

[1] = Preliminary phototoxicity screen with green light; assay type: cell-based; conditions: green light (520–525 nm); data not shown

Chain of CTSB (P10605 80-339): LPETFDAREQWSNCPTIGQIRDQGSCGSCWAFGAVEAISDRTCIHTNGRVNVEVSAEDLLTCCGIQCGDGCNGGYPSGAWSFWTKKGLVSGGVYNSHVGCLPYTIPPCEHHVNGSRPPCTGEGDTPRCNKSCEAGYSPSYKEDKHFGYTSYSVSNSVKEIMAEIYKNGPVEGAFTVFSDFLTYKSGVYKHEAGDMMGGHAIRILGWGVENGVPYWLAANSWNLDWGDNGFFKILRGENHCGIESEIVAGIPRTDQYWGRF

Percent activity of cysteine cathepsins, substrate Z-Arg-Arg-AMC, Dark (CTSB; dark) | Percent activity of cysteine cathepsins, substrate Z-Arg-Arg-AMC, Light (CTSB; green light 10 min) | Compound | Percent activity of cysteine cathepsins, substrate Z-Phe-Arg-AMC, Dark (cysteine cathepsins; dark) | Percent activity of cysteine cathepsins, substrate Z-Phe-Arg-AMC, Light (cysteine cathepsins; green light 10 min) | phototoxicity in preliminary screen [1]
<5% | <5% | CCOC(=O)[C@H]1O[C@@H]1C(=O)N[C@@H](CC(C)C)C(=O)NCCC(C)C [Compound E64d] | 18 ± 4% | 21 ± 4% | 
 |  | [Ru(dppn)(dqpy)-(py)](PF6)2 |  |  | showed phototoxicity
